The test system of experiment [1] is HeLa. The experiment in a line: Cytotoxic effect against human cervical carcinoma cell line (HeLa). In kind it is functional, cell-based. The gist of the method: (§1)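 MTT assay on cells in log-phase growth, seeded at 2.5 × 10³ cells/well and kept at 37 °C in 5% CO₂. Compounds were added 24 h after seeding as serial PBS dilutions of a […] DMSO stock. After 72 h exposure, MTT was added for 4 h, then DMSO; absorbance read at 570 nm. At least three experiments; IC50 taken from the mean % absorbance versus concentration.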

Experiment [2] is described as follows: Inhibitory concentration against CDK1/Cyclin B complex from Marthasterias glacialis M-phase oocytes. The format is cell-based. To be noted: oocyte.
In experiment [3] the test system is HT-29. The experiment in a line: Cytotoxic effect against human colon carcinoma cell line (HT-29). The format is functional, cell-based. Summed up: as §1
For experiment [4], the system named is PC-3. The experiment in a line: Cytotoxic effect against human prostate carcinoma cell line (PC-3). In kind it is functional, cell-based. The gist of the method: as §1

Values joined by “and” are separate entries in the source; they are usually repeats but may differ in a detail not shown here. Equal entries are not always repeated.

As to `CC(C)(C)c1ccc(-c2[nH]nc3nnc(N)c-3c2-c2ccc(C(C)(C)C)cc2)cc1`, the 50% inhibitory concentration (IC50) in experiment [1] is 8.78 µM; in experiment [2] it was above 50 µM; in experiment [3] it was 8.5 µM.

With `Nc1[nH]nc2nnc(-c3ccc(C(F)(F)F)cc3)c(-c3ccc(C(F)(F)F)cc3)c12`, the half-maximal inhibitory concentration (IC50) in experiment [1] was above 100 µM; in experiment [2], above 50 µM; in experiment [3], above 100 µM.

On to `COc1ccc(-c2[nH]nc3nnc(N)c-3c2-c2ccc(OC)cc2)cc1`, for which the IC50 in experiment [4] was above 100 µM; in experiment [1], above 100 µM; in experiment [2] it was 15 µM; in experiment [3], above 100 µM.

Regarding `Nc1[nH]nc2nnc(-c3ccccn3)c(-c3ccccn3)c12`, the IC50 in experiment [1] is above 100 µM; in experiment [2], above 50 µM; in experiment [3] it was 73 µM.

Turning to `Oc1[nH]nc2nnc(-c3ccccc3)c(-c3ccccc3)c12`, the 50% inhibitory concentration (IC50) in experiment [4] is above 100 µM; in experiment [1], above 100 µM; in experiment [2], above 50 µM; in experiment [3], above 100 µM.

In the case of `Nc1ccc(-c2[nH]nc3nnc(N)c-3c2-c2ccc(N)cc2)cc1`, the IC50 in experiment [1] is above 100 µM; in experiment [2] it was above 50 µM; in experiment [3], 10.5 µM.

As to `Cc1n[nH]c2nnc(N)c-2c1-c1ccccc1`, the concentration for half-maximal inhibition (IC50) in experiment [4] was 72.4 µM; in experiment [1] it was 88.3 µM; in experiment [2] it was above 50 µM; in experiment [3], above 100 µM.

Turning to `Nc1[nH]nc2nnc(-c3ccco3)c(-c3ccco3)c12`, the IC50 is above 100 µM in experiment [1], 1.5 µM in experiment [2] and above 100 µM in experiment [3].

Regarding `Cc1n[nH]c2nnc(N)c-2c1C`, the half-maximal inhibitory concentration (IC50) in experiment [1] was above 100 µM; in experiment [2], above 50 µM; in experiment [3], above 100 µM.

Take `Nc1[nH]nc2nnc(-c3ccc(-c4ccccc4)cc3)c(-c3ccc(-c4ccccc4)cc3)c12`: the IC50 in experiment [1] was above 100 µM; in experiment [2], above 50 µM; in experiment [3] it was above 100 µM.

Take `Nc1nn(CCOCCO)c2nnc(-c3ccccc3)c(-c3ccccc3)c12`: the IC50 is above 100 µM in experiment [4], above 100 µM in experiment [1], above 50 µM in experiment [2] and above 100 µM in experiment [3].

In turn, `NNc1[nH]nc2nnc(-c3ccccc3)c(-c3ccccc3)c12` came in with a 50% inhibitory concentration (IC50) in experiment [2] of 8.5 µM.

For `O=C(Nc1ccccc1)Nc1[nH]nc2nnc(-c3ccccc3)c(-c3ccccc3)c12`, the IC50 in experiment [4] is above 100 µM; in experiment [1], 2.93 µM; in experiment [2], 9 µM; in experiment [3], above 100 µM.

For the molecule `CC(=O)Nc1nn(C(C)=O)c2nnc(-c3ccccc3)c(-c3ccccc3)c12`, the IC50 in experiment [4] was above 100 µM; in experiment [1], above 100 µM; in experiment [2], above 50 µM; in experiment [3], above 100 µM.

With `Nc1[nH]nc2nnc(-c3ccc([N+](=O)[O-])cc3)c(-c3ccc([N+](=O)[O-])cc3)c12`, the half-maximal inhibitory concentration (IC50) in experiment [1] is above 100 µM; in experiment [2] it was above 50 µM; in experiment [3], above 100 µM.

The molecule `CCNC(=O)Nc1[nH]nc2nnc(-c3ccco3)cc12` showed a concentration for half-maximal inhibition (IC50) in experiment [2] of 8.8 µM.

`Nc1[nH]nc2nnc(-c3ccco3)cc12`: the 50% inhibitory concentration (IC50) in experiment [4] is above 100 µM; in experiment [1], above 100 µM; in experiment [2], 5.3 µM; in experiment [3], above 100 µM.

In the case of `Nc1n[nH]c2nnc(-c3ccccc3)c(-c3ccccc3)c12`, the half-inhibitory concentration (IC50) in experiment [4] is above 100 µM; in experiment [1], above 100 µM; in experiment [2] it was 3 µM and 6.1 µM; in experiment [3], above 100 µM.

As to `Nc1nn(COCCO)c2nnc(-c3ccccc3)c(-c3ccccc3)c12`, the IC50 was above 100 µM in experiment [4], above 100 µM in experiment [1], above 50 µM in experiment [2] and above 100 µM in experiment [3].

Turning to `CCNC(=O)Nc1[nH]nc2nnc(-c3ccccc3)c(-c3ccccc3)c12`, the IC50 in experiment [4] was above 100 µM; in experiment [1] it was 60.4 µM; in experiment [2], 7.5 µM; in experiment [3] it was above 100 µM.

As to `CC(=O)Nc1[nH]nc2nnc(-c3ccccc3)c(-c3ccccc3)c12`, the IC50 in experiment [4] was above 100 µM; in experiment [1] it was above 100 µM; in experiment [2] it was above 50 µM; in experiment [3], above 100 µM.

Molecule `CC/N=C(\S)Nc1[nH]nc2nnc(-c3ccco3)cc12` displayed an IC50 in experiment [2] above 100 µM.

With `Nc1n[nH]c2nnc(-c3ccccc3)cc12`, the IC50 in experiment [1] was above 100 µM; in experiment [2], above 50 µM; in experiment [3], 80.8 µM.

Turning to `Nc1nn(Cc2ccccc2)c2nnc(-c3ccccc3)c(-c3ccccc3)c12`, the half-maximal inhibitory concentration (IC50) is above 100 µM in experiment [4], above 100 µM in experiment [1], above 50 µM in experiment [2] and above 100 µM in experiment [3].

Take `CC(=O)n1nc(N)c2c(-c3ccccc3)c(-c3ccccc3)nnc21`: the IC50 was above 100 µM in experiment [4], above 100 µM in experiment [1], above 50 µM in experiment [2] and above 100 µM in experiment [3].

The IC50 is the point on the concentration scale where inhibition reaches its midpoint. Read a low IC50 as greater potency.

These data come from ChEMBL document CHEMBL1140371, “Pyrazolo[3,4-c]pyridazines as novel and selective inhibitors of cyclin-dependent kinases” (J Med Chem, 2005).
